Experimental data published in the RNAGym collection of RNA variant scans (doi:10.1126/science.aae0568).
Fewer inactive variants are shown than the library holds.

B1: tRNA (parent)
chain: GUUCCGUUGGCGUAAUGGUAACGCGUCUCCCUCCUAAGGAGAAGACUGCGGGUUCGAGUCCCGUACGGAACG

Variants of: B1
Test: yeast fitness relative to wild type (ratio to wild type); higher = fitter; tRNA-Arg(CCU), competitive growth, 37 C, YPD
In short: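 The tRNA-Arg(CCU) gene variants were made by chemical synthesis with a 3% per-site mutation rate at 69 sites and inserted at the native genomic locus of Saccharomyces cerevisiae. After pooling, the strains were competed in YPD at 37°C for 24 hours in six parallel replicates. Gene amplicons from the start population and each end population were read by 100-nucleotide paired-end sequencing, and Darwinian fitness relative to wild type was taken from genotype frequency changes. Genotypes needed ≥ 100 starting reads, and estimates < 0.5 were set to 0.5.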

Going from A15C C31G A40U to C4U C31U A37C, the yeast fitness falls from 0.624 to 0.532.

Going from C30U A43C G52A to C11U C46G G51A C55U G63U, the yeast fitness falls from 0.516 to ≤ 0.5.

Going from A65G C66U to C55G C61U, the yeast fitness falls from 0.993 to 0.743.

Compared with U3C C11A C31A G67U, U53A A57C is higher in yeast fitness: ≤ 0.5 for the first, 0.623 for the second.

Compared with C34U G48A C55U, C11G A37C A42G C66G G68U is lower in yeast fitness: 0.638 for the first, ≤ 0.5 for the second.

Going from C22A A36G to A14U G23U C61G, the yeast fitness falls from 0.8 to ≤ 0.5.

Compared with A14C A70G, A15G A42C C46A is lower in yeast fitness: 0.749 for the first, ≤ 0.5 for the second.

First: G10A G23C G52A
Second: C11G C24U G68C
The yeast fitness of the first is higher: 0.565 for the first, 0.523 for the second.

First: U3C C4U A15G U26A U32A C62U G67C
Second: C5A C30U G68U
The yeast fitness of the first is higher: 0.613 for the first, 0.567 for the second.

G39A U47A C49U U54A and A20G G50C G63C G67C cannot be ordered by yeast fitness: ≤ 0.5 for the first, ≤ 0.5 for the second.

Going from C30G C33G A36C A37U A43U to A20G C33U G39A A57G U59C, the yeast fitness rises from ≤ 0.5 to 0.517.

Going from U7C A14C A65G A70C to U8C G9C A21C C24G G38A, the yeast fitness rises from ≤ 0.5 to 0.74.

Compared with A20G A43U U64C, A45C C46U is higher in yeast fitness: 0.704 for the first, 1.02 for the second.

First: A15C G17C
Second: A14G C49G A69U A70C
The yeast fitness of the first is higher: 0.62 for the first, 0.618 for the second.

Compared with A20G C29A A40U C62G, C5U A15G is higher in yeast fitness: ≤ 0.5 for the first, 0.912 for the second.

C4G A37G A43G A69U and G6C C11U C27G G41C C61A cannot be ordered by yeast fitness: ≤ 0.5 for the first, ≤ 0.5 for the second.

C4G C5U U8A G12A G48A and U47C C61G A65C cannot be ordered by yeast fitness: ≤ 0.5 for the first, ≤ 0.5 for the second.

G23A A40G G41A A45U G51C and C22U G23A U54G A57U cannot be ordered by yeast fitness: ≤ 0.5 for the first, ≤ 0.5 for the second.

Going from U26C A69C to C27U U28G C31A G58C, the yeast fitness falls from 0.885 to ≤ 0.5.

C11U C31U U64A A70G and G6C C61G G68A cannot be ordered by yeast fitness: ≤ 0.5 for the first, ≤ 0.5 for the second.

First: G17A U35G G48C C66U
Second: A15U U28A C46A
The yeast fitness of the first is higher: 0.535 for the first, 0.507 for the second.

Going from U2G A15U A20C U26A C30G U35A G38C U64A to U16C U19G C27G C34U A40U U53A A70U, the yeast fitness rises from ≤ 0.5 to 0.674.

Going from C11A G50A to U2G C30G C61U G68A, the yeast fitness falls from 0.651 to 0.531.

Compared with A20C U53A, C27U C33U A40C A57G C66U is lower in yeast fitness: 0.767 for the first, ≤ 0.5 for the second.

First: G9A C11A A20U C61U
Second: U8C C22A A42U U54C C66G
The yeast fitness of the first is higher: 0.559 for the first, ≤ 0.5 for the second.

G63C A65C C66A and G6A G10C C34U A40C cannot be ordered by yeast fitness: ≤ 0.5 for the first, ≤ 0.5 for the second.

Going from U2A U32C A36G to C34A G50C, the yeast fitness falls from 0.736 to 0.667.

Compared with G51A G56A U59C, G23C C31G C60A A70U is lower in yeast fitness: 0.565 for the first, 0.554 for the second.

First: G10A U19A G41C
Second: G12A U19C
The yeast fitness of the first is lower: ≤ 0.5 for the first, 0.982 for the second.

Going from U13A U28C U32A to C4A G6A A21C C24U A43G, the yeast fitness falls from 0.698 to ≤ 0.5.

Going from U8C G18A G23C C31G G38C G41A to U7C A14C C30G A40C A43U C55U, the yeast fitness rises from 0.635 to 0.64.

Going from C5U A20C U32C A40U G50A G52A to U35G A45C, the yeast fitness rises from ≤ 0.5 to 0.617.

First: C4U G12A A20G C22U
Second: U2C U19G U28G
The yeast fitness of the first is higher: 0.532 for the first, ≤ 0.5 for the second.

First: C5A G48A C49G
Second: U19A A21C G25C G68C
The yeast fitness of the first is lower: 0.682 for the first, 0.752 for the second.

U13C G51C G67A and C27G U32A C34A C55A cannot be ordered by yeast fitness: ≤ 0.5 for the first, ≤ 0.5 for the second.

Going from C11G C66A to C11A A42C, the yeast fitness rises from ≤ 0.5 to 0.606.

Compared with G25U C60G, C5G G10C A69C is higher in yeast fitness: ≤ 0.5 for the first, 0.556 for the second.

C11G U32A C33G C34A A57C and C4G C60U C61G cannot be ordered by yeast fitness: ≤ 0.5 for the first, ≤ 0.5 for the second.

Compared with C29G A43C C55G, C5A A40G C66U is lower in yeast fitness: 0.657 for the first, 0.549 for the second.

G6A A20G A36G C49G C55U and C5A C30A C34U C46U cannot be ordered by yeast fitness: ≤ 0.5 for the first, ≤ 0.5 for the second.

A21G C55U C66U and U32C A45U C66A cannot be ordered by yeast fitness: ≤ 0.5 for the first, ≤ 0.5 for the second.

U53A G58A G68U and A14U A43C U54A cannot be ordered by yeast fitness: ≤ 0.5 for the first, ≤ 0.5 for the second.

C22U C24A A42G and C4U A42C A43C C49U A70C cannot be ordered by yeast fitness: ≤ 0.5 for the first, ≤ 0.5 for the second.

First: U3C C55U A65G
Second: U3G A14C C24G A36G
The yeast fitness of the first is higher: 0.514 for the first, ≤ 0.5 for the second.

First: C24A A42G G63A
Second: A45U C66A
The yeast fitness of the first is lower: ≤ 0.5 for the first, 0.649 for the second.

Going from C11U C22U A65U A69U to U7C C49U, the yeast fitness rises from ≤ 0.5 to 0.873.

G23C A45U A65C and C4U A15G C33A U59C C60U cannot be ordered by yeast fitness: ≤ 0.5 for the first, ≤ 0.5 for the second.

Compared with U2C G23C C31G C33U A42G G52C G58C, A20G A57C is higher in yeast fitness: ≤ 0.5 for the first, 0.642 for the second.

First: C5A C60G C61G
Second: U8A C24A C30U C31U G48C C66U
The yeast fitness of the first is higher: 0.544 for the first, ≤ 0.5 for the second.

First: C29A G38A U54C A69U
Second: A40U C61G G68C
The yeast fitness of the first is lower: ≤ 0.5 for the first, 0.571 for the second.

Going from U3A C11U A65C to A21U C31G C33G, the yeast fitness falls from 0.61 to ≤ 0.5.

C49A C60U G68C and C24G A42G A57G cannot be ordered by yeast fitness: ≤ 0.5 for the first, ≤ 0.5 for the second.

Compared with A20C U59C A69C, A14C C29G G48C G67A is lower in yeast fitness: 0.705 for the first, ≤ 0.5 for the second.

U7A C29A A65C and C4A C29U G67A A70U cannot be ordered by yeast fitness: ≤ 0.5 for the first, ≤ 0.5 for the second.

G18A C55A C62G and U8C G9A C22G U32G C49G C55G cannot be ordered by yeast fitness: ≤ 0.5 for the first, ≤ 0.5 for the second.

First: C29G C31G C49A
Second: C4G G9A
The yeast fitness of the first is lower: ≤ 0.5 for the first, 0.916 for the second.

C29G C33U and C5A C22G C27G A36U A40C A57U C66U cannot be ordered by yeast fitness: ≤ 0.5 for the first, ≤ 0.5 for the second.

First: C5A U26A A40G G58C G67U
Second: A37U A40C G51A
The yeast fitness of the first is lower: 0.56 for the first, 0.687 for the second.

C34U G41C A69G and A36U U54A U64C A69U cannot be ordered by yeast fitness: ≤ 0.5 for the first, ≤ 0.5 for the second.

G9A A14G C60U C62U and G10C G23C A65C cannot be ordered by yeast fitness: ≤ 0.5 for the first, ≤ 0.5 for the second.

Compared with C11U U35A G38A G56C, U2G C31G A37G is higher in yeast fitness: ≤ 0.5 for the first, 0.605 for the second.

First: C4G G23C
Second: A15G C33U A40G G51C A57U
The yeast fitness of the first is higher: 0.587 for the first, ≤ 0.5 for the second.

Compared with G12A G39C C46A, C11U U28G G51C U64A C66U A69C is lower in yeast fitness: 0.554 for the first, ≤ 0.5 for the second.

Compared with C27A G52C, C4U A42C C61G A65U is higher in yeast fitness: 0.562 for the first, 0.62 for the second.

First: C5U G44C A69U
Second: G23C C24A C30G A40U U47A G51C C66A A69U
The yeast fitness of the first is higher: 0.815 for the first, 0.525 for the second.

Compared with C11U A15C, C4A C27U A42U C62U is lower in yeast fitness: 0.595 for the first, ≤ 0.5 for the second.

First: U3C A15G G68C
Second: G12A U28G C33G
The yeast fitness of the first is higher: 0.618 for the first, ≤ 0.5 for the second.

Compared with A14U A45C G56A, G18C C24G U35C G50C C55G G67C is lower in yeast fitness: 0.581 for the first, ≤ 0.5 for the second.

First: U26C C46U G51A
Second: U26C C33G A45G
The yeast fitness of the first is higher: 0.64 for the first, ≤ 0.5 for the second.

First: G12A G58C
Second: G9C U16G C29G A40G
The yeast fitness of the first is higher: 0.935 for the first, ≤ 0.5 for the second.

Compared with C31U C55G C62U, G10C C22U is higher in yeast fitness: ≤ 0.5 for the first, 0.803 for the second.

Going from G10C C22A to C11U A20C C29G, the yeast fitness falls from 0.705 to 0.568.

First: A45G G58A
Second: C4A G63C
The yeast fitness of the first is higher: 1.04 for the first, 0.748 for the second.

C4A U28A C31G U35A U47A U54A and G12C G18C G25A C66U cannot be ordered by yeast fitness: ≤ 0.5 for the first, ≤ 0.5 for the second.

First: G12A A43U G58C
Second: C22U G51A
The yeast fitness of the first is lower: 0.632 for the first, 0.804 for the second.

Compared with C4G G25A U28C A36C C60U U64A C66U, C4G A15G G17C C34A is higher in yeast fitness: ≤ 0.5 for the first, 0.598 for the second.

Compared with C5G G23A C31G, U7C G41A A42C G50C is higher in yeast fitness: ≤ 0.5 for the first, 0.592 for the second.

Going from U2A C5A A40U to C5G C11G A42C C49U C62A, the yeast fitness falls from 0.647 to ≤ 0.5.

First: G9C A14C A69U
Second: C22A A57U
The yeast fitness of the first is lower: ≤ 0.5 for the first, 0.606 for the second.

First: G23A C30G
Second: U2C G25A A37G A70C
The yeast fitness of the first is higher: 0.527 for the first, ≤ 0.5 for the second.

U13C A43G G50C G67A and G10A C24G C33G A45U G68C cannot be ordered by yeast fitness: ≤ 0.5 for the first, ≤ 0.5 for the second.

First: U3G U8C C62U
Second: A40C G48C A69C
The yeast fitness of the first is lower: 0.525 for the first, 0.57 for the second.

First: A14U A15G C55G C61G
Second: C30A C31A G38A C49U G52A
The yeast fitness of the first is higher: 0.637 for the first, ≤ 0.5 for the second.

For A14C U28A A42U U54A, the yeast fitness was ≤ 0.5.
